Experiments:
[1] = biological target: cGMP-specific 3',5'-cyclic phosphodiesterase (Canis lupus familiaris, UniProt O77746); test: Inhibition of canine lung PDE5 using [3H]cGMP incubated for 30 mins by scintillation analysis
Outline: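 Radiolabeled nucleotide method using PDE5 isolated from canine lung. Started with [³H]cGMP plus unlabeled cGMP, 37 °C for 30 min, stopped by boiling 1.5 min. Crotalus atrox venom step at 37 °C for 30 min, column separation, eluate counted by scintillation.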

[2] = Selectivity for bovine retina PDE6 to canine lung PDE5
[3] = system: Corpus cavernosum; test: Relaxation effect on phenylephrine-induced contractile response in isolated rabbit corpus cavernosum; format: functional; conditions: Oryctolagus cuniculus
Outline: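 Isolated rabbit corpus cavernosum strips in organ baths. High-KCl (120 mM) PSS contraction checked twice, then phenylephrine (5 × 10⁻⁶ M) gave a tonic contraction. Once stable, test compound (10⁻¹⁰–10⁻⁶ M) or vehicle added at 30 min intervals. EC30 derived from the logarithmic concentration–inhibition curve.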

Row | SMILES | IC50 [1] [nM] | Selectivity ratio [2] | EC30 [3] [nM] | Ratio IC50 [2]
1 | COc1ccc(Cn2c(=O)cc(-c3ccccn3)c3cnc(N4CCC[C@H]4CO)nc32)cc1Cl | 1.7 | 1900 | – | –
2 | COc1ccc(Cn2c(=O)cc(-c3nccn3C)c3cnc(N4CCC[C@H]4CO)nc32)cc1Cl | 7.2 | – | – | –
3 | COc1ccc(CNc2nc(N3CCC[C@H]3CO)ncc2C(=O)CCN2CCOCC2)cc1Cl | 2.9 | – | – | –
4 | COc1ccc(Cn2c(=O)ccc3cnc(N4CCC[C@H]4CO)nc32)cc1Cl | 3.3 | 850 | 2.2 | –
5 | CCCc1nn(C)c2c(=O)[nH]c(-c3cc(S(=O)(=O)N4CCN(C)CC4)ccc3OCC)nc12 [SILDENAFIL] | – | – | 8.7 | –
6 | COc1ccc(CNc2nc(N3CCC[C@H]3CO)ncc2C=O)cc1Cl | 33 | – | – | –
7 | COc1ccc(CNc2nc(N3CCC[C@H]3CO)ncc2C(=O)c2nccn2C)cc1Cl | 12 | – | – | –
8 | COc1ccc(Cn2c(=O)cc(C)c3cnc(N4CCC[C@H]4CO)nc32)cc1Cl | 0.86 | 2300 | 0.85 | –
9 | COc1ccc(Cn2c(=O)cc(CCN3CCOCC3)c3cnc(N4CCC[C@H]4CO)nc32)cc1Cl | 0.98 | 1600 | 8.6 | –
10 | COc1ccc(CNc2nc(N3CCC[C@H]3CO)ncc2C(=O)c2ccccn2)cc1Cl | 12 | – | – | –
11 | COc1ccc(CNc2nc(N3CCC[C@H]3CO)ncc2C(=O)c2cc(OC)c(OC)c(OC)c2)cc1Cl | 0.21 | – | > 100 | 5700
12 | COc1ccc(CNc2nc(N3CCC[C@H]3CO)ncc2C(C)=O)cc1Cl | 5.2 | – | – | –

— ChEMBL document CHEMBL3400122, “8-(3-chloro-4-methoxybenzyl)-8H-pyrido[2,3-d]pyrimidin-7-one derivatives as potent and selective phosphodiesterase 5 inhibitors” (Bioorg Med Chem Lett, 2015)
